From ChEMBL document CHEMBL1125562, “Antimitotic agents: ring analogues and derivatives of ethyl [(S)-5-amino-1,2-dihydro-2-methyl-3-phenylpyrido[3,4-b]pyrazin-7-yl]carbamate” (J Med Chem, 1992)

Tests used:
L1210 [1] = assay: Concentration that causes a mitotic index (number of cells in mitosis divided by total cells) of 0.5 for cultured lymphoid leukemia L1210 cells during an exposure period of 12 h; format: functional, Mus musculus
Outline: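 Mouse lymphoid leukemia L1210 cells in culture, exposed to agent for 12 h. Mitotic index is cells in mitosis over total cells. Value is the nanomolar concentration giving an index of 0.5.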

Mus musculus [2] = assay: Compound was evaluated in vivo for antileukemic activity by calculating Percent increase in life span at dose of 0.5 mg/kg; format: functional
Outline: (§1)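 NCI protocols. CD2F1 mice were implanted ip with 10⁶ lymphocytic leukemia P388 cells 24 h before treatment. Drug was given ip daily on days 1–5, or as a single day-1 dose where footnoted. The read-out was percent increase in lifespan.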

L1210 [3] = assay: Concentration that inhibits proliferation of cultured lymphoid leukemia L1210 cells to 50% control growth during 48 h; format: functional, cell-based; conditions: Mus musculus, L1210, 48 h
Outline: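 L1210 lymphoid leukemia cells in culture, exposed to agent for 48 h. Proliferation is measured against untreated control growth. Value is the nanomolar concentration holding growth to 50% of control.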

Mus musculus [4] = assay: Compound was evaluated in vivo for antileukemic activity by calculating Percent increase in life span at dose of 8 mg/kg; format: functional; outline: as §1
Mus musculus [5] = assay: Compound was evaluated in vivo for antileukemic activity by calculating Percent increase in life span at dose of 75 mg/kg; format: functional; outline: as §1
Mus musculus [6] = assay: Compound was evaluated in vivo for antileukemic activity by calculating Percent increase in life span at dose of 1 mg/kg; format: functional; outline: as §1
Mus musculus [7] = assay: Compound was evaluated in vivo for antileukemic activity by calculating Percent increase in life span at dose of 24 mg/kg; format: functional; outline: as §1
Mus musculus [8] = assay: Compound was evaluated in vivo for antileukemic activity by calculating Percent increase in life span at dose of 2 mg/kg; format: functional; outline: as §1
Mus musculus [9] = assay: Compound was evaluated in vivo for antileukemic activity by calculating Percent increase in life span at dose of 30 mg/kg; format: functional; outline: as §1
Mus musculus [10] = assay: Compound was evaluated in vivo for antileukemic activity by calculating Percent increase in life span at dose of 70 mg/kg; format: functional; outline: as §1
Mus musculus [11] = assay: Compound was evaluated in vivo for antileukemic activity by calculating Percent increase in life span at dose of 200 mg/kg; format: functional; outline: as §1

| Compound | MI0.5 (L1210 [1]) | IC50 (L1210 [3]) | also measured |
| --- | --- | --- | --- |
| CCOC(=O)Nc1cc2c(c(N)n1)N=C(c1ccccc1)[C@H](C)N2 [MIVOBULIN] | 0.14 nM |  | ILS at 0.5 mg/kg (Mus musculus [2]): 64% |
| COc1cc2c(c(OC)c1OC)-c1ccc(OC)c(=O)cc1[C@@H](NC(C)=O)CC2 [COLCHICINE] | 21 nM |  |  |
| CCOC(=O)Nc1cc2c(c(N)n1)N=C(c1ccccc1)CCN2 |  | 3.7 nM | ILS at 8 mg/kg (Mus musculus [4]): 35% |
| CCOC(=O)Nc1cc(N)c2c(n1)NC(C)C(c1ccccc1)=N2 (stereo not given) | 6700 nM | 3900 nM | ILS at 75 mg/kg (Mus musculus [5]): 0% |
| CCOC(=O)Nc1cc2c(c(N)n1)N=C(c1ccccc1)C(C)N2 (racemic) | 0.58 nM |  | ILS at 1 mg/kg (Mus musculus [6]): 71% |
| CCOC(=O)Nc1cc2c(cn1)N=C(c1ccccc1)C(C)N2 (stereo not given) | 21 nM | 17 nM | ILS at 24 mg/kg (Mus musculus [7]): 90% |
| CC[C@]1(O)C[C@H]2CN(CCc3c([nH]c4ccccc34)[C@@](C(=O)OC)(c3cc4c(cc3OC)N(C=O)[C@H]3[C@@](O)(C(=O)OC)[C@H](OC(C)=O)[C@]5(CC)C=CCN6CC[C@]43[C@@H]65)C2)C1 [VINCRISTINE] | 11 nM |  | ILS at 2 mg/kg (Mus musculus [8]): 85% |
| CCOC(=O)Nc1cc2c(c(O)n1)N=C(c1ccccc1)C(C)N2 (stereo not given) | 1800 nM | 4400 nM |  |
| CCOC(=O)Nc1cc2c(c(N)n1)N=C(c1ccccc1)[C@@H](C)N2 | 27 nM |  | ILS at 30 mg/kg (Mus musculus [9]): 88% |
| CCOC(=O)Nc1cc2c(cn1)NC(c1ccccc1)C(C)N2 (stereo not given) | 161 nM | 81 nM | ILS at 70 mg/kg (Mus musculus [10]): 65% |
| COC(=O)Nc1nc(N)c2c(n1)NC(C)C(c1ccccc1)=N2 (stereo not given) | 3000 nM | 1700 nM | ILS at 200 mg/kg (Mus musculus [11]): 0% |
